The values below come from ChEMBL document CHEMBL2029317, “(Z)-2-(2-bromophenyl)-3-{[4-(1-methyl-piperazine)amino]phenyl}acrylonitrile (DG172): an orally bioavailable PPARβ/δ-selective ligand with inverse agonistic properties” (J Med Chem, 2012).

In data set [1] the target is T1, Peroxisome proliferator-activated receptor gamma (Homo sapiens) (UniProt P37231).
T1 sequence (whole entry): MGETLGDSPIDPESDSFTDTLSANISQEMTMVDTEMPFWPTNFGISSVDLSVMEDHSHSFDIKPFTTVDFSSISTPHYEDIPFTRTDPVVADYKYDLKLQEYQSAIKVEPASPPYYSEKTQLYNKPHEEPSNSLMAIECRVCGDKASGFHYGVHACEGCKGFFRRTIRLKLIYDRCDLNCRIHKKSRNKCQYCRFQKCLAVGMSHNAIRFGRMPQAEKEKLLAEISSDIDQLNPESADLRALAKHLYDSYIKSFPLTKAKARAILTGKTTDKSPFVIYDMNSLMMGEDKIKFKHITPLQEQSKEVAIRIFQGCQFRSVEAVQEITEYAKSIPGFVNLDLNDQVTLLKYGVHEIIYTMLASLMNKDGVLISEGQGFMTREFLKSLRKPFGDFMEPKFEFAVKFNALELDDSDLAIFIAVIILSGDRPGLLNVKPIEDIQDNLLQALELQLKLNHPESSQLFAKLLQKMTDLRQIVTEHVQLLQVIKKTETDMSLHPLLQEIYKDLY
In words: Displacement of fluormone Pan-PPAR Green from PPARgamma at 100 to 1000 nM after 60 mins by TR-FRET assay. In general terms: Time-resolved FRET reads energy transfer from a long-lived donor to a nearby acceptor.

The subject of another data set is Mus musculus. In words: AUC (infinity) in CD1 mouse at 5 mg/kg, po. The format is ADME, organism-based, Plasma. The arrangement: time infinity, dose 5 mg/kg, route oral. As to conditions: in vivo. The method in brief: (§1)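 Male CD-1 mice dosed iv by tail vein (1 mg/kg) or po by gastric gavage (5 mg/kg). Vehicle was DMSO/Solutol HS 15/PBS pH 7.4 (5/5/90, v/v/v). Blood was taken at eight time points from 10 min to 12 h, by parallel sampling of three mice per point. Plasma was acetonitrile-precipitated and analysed by HPLC-MS/MS, and basic PK parameters were derived.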

The subject of the next data set is Macrophage. In words: Inhibition of Angptl expression in mouse Ppard-knock out macrophages at 1 uM after 6 hrs by RT-qPCR analysis. The format is functional, cell-based. In a few lines:
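Macrophages from Ppard null and wild-type mice were treated with compound (1 μM), agonist L165,041 (500 nM) or DMSO solvent for 6 h. Angptl4 mRNA was measured by RT-qPCR with L27 as the normalizer.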
(In general: In qPCR the cycle at which signal appears reflects the starting amount.)

In data set [2] the target is T2, Peroxisome proliferator-activated receptor delta (Mus musculus) (UniProt P35396).
T2 sequence (whole entry): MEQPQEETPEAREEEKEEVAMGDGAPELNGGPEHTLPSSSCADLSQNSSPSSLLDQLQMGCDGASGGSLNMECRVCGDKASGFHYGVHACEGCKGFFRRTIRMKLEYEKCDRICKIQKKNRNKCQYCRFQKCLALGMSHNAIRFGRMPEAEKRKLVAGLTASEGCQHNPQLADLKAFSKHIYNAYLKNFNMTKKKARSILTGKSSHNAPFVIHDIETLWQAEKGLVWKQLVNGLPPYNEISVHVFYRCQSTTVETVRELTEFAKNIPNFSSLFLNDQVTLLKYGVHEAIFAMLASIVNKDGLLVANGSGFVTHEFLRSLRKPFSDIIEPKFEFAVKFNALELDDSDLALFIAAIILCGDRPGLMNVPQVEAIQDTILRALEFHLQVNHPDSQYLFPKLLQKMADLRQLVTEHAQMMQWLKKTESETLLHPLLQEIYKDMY
The data set can be described thus: Displacement of fluormone Pan-PPAR Green from mouse recombinant GST-tagged PPARbeta/delta LBD at 1 uM after 60 mins by TR-FRET assay. In a few lines: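 Competitive binding by LanthaScreen TR-FRET: recombinant GST-PPARβ/δ LBD, detected through a terbium-labelled anti-GST antibody, was incubated with Fluormone Pan-PPAR Green. Compound was tested at 1 μM. Read-out is the 520 nm/495 nm emission ratio after terbium excitation, as averages of triplicates ± SD.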

Data set [3] in a line: Half life in CD1 mouse at 5 mg/kg, po. The data set is classed as ADME, organism-based. The arrangement: dose 5 mg/kg, route oral. As to conditions: in vivo. In a few lines: as §1
Data set [4] can be described thus: Volume of distribution at steady state in CD1 mouse at 1 mg/kg, iv. The format is ADME, organism-based. Also noted: dose 1 mg/kg, route intravenous. As to conditions: in vivo, read-out: Vdss. The method in brief:
as §1

Data set [5] deals with T2, Peroxisome proliferator-activated receptor delta (Mus musculus). As to conditions: 1 uM.
Data set [6] is described as follows: Oral bioavailability in CD1 mouse at 5 mg/kg. The format is ADME, organism-based. As to conditions: in vivo. The method in brief:
as §1

A short description of data set [7]: Cmax in CD1 mouse at 5 mg/kg, po. The format is ADME, organism-based. The arrangement: dose 5 mg/kg, route oral. As to conditions: in vivo. In a few lines:
as §1

Data set [8] deals with T2, Peroxisome proliferator-activated receptor delta (Mus musculus). The data set can be described thus: Displacement of fluormone Pan-PPAR Green from mouse recombinant GST-tagged PPARbeta/delta LBD after 60 mins by TR-FRET assay.
Data set [9] is described as follows: Drug uptake in CD1 mouse blood at 5 mg/kg, po up to 30 mins.

Active and inactive are the calls of the source. The calls are words filed in the database; no cut-off is given here. Bounds are passed on as bounds.

One may read the AUC as concentration integrated over time. A lower AUC goes with low exposure. What is called half-life is how long it takes for the measured level to halve. One may read the bioavailability as the share of a dose that reaches the circulation, judged against a reference dose that is usually intravenous. A lower bioavailability goes with poor availability. The term Cmax denotes the highest concentration seen after dosing. Turning to `CN1CCN(c2ccc(/C=C(\C#N)c3ccccc3Br)cc2)CC1`, the outcome in data set [1] was inactive. The molecule further yielded an area under the curve (AUC) with Mus musculus of 137 ng·h/mL. Besides, in the data set on Macrophage, the inhibition entry was “inactive”. For the same molecule, in [2], the outcome was Active. Further, the half-life in data set [3] worked out at 10.6 h. The Vd in data set [4] worked out at 12.5 L/kg. The inhibition result in [5] was “Active”. In data set [6], this molecule yielded a bioavailability of 72%. Besides, the peak concentration (Cmax) in data set [7] came out at 94 ng/mL.

For the molecule `CN(C)c1ccc(/C=C(\C#N)c2ccccc2Cl)cc1`, the result in data set [8] and in data set [2] was Active. Further, in [1], the result was inactive. Further, in data set [4], the Vd turned out to be 6.2 L/kg. Besides, the concentration at 0.5 h in data set [9] was no more than 6 ng/mL.
